In publication PMC6366850 (Chembiochem : a European journal of chemical biology, 2018):
Like-named read-outs stand apart in the source and are kept apart here. One block for each compound: values may come before it.

Experiments:
[1] = molecular target: Porcine Pancreatic Elastase (Sus scrofa, UniProt P00772); test: Porcine pancreatic elastase inhibition assay; format: biochemical
[2] = molecular target: T1, Human Neutrophil Elastase (Homo sapiens, UniProt P08246); test: Human neutrophil elastase inhibition assay; format: biochemical; conditions: for fold less potent than 1, HNE: ratio of IC50 values
T1 sequence (P08246 30-267): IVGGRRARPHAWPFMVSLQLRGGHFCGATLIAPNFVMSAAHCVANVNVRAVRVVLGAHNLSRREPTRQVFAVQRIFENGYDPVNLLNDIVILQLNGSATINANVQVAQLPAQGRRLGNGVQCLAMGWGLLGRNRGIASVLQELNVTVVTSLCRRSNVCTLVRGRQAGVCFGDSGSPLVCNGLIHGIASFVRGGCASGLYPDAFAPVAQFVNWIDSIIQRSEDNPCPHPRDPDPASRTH

[3] = molecular target: T2, Human neutrophil elastase (HNE) (Homo sapiens, UniProt P08246); test: In vitro cleavage of CD40-IgG chimera; format: biochemical; conditions: qualitative gel assessment; for complete inhibition of CD40ch cleavage up to (concentration): tested 0.001–100 μM, 2 h pre-incubation with HNE
T2 sequence (P08246 30-267): T1 sequence (P08246 30-267)
Outline: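 Human neutrophil elastase (100 μg/mL stock in 0.1 M Tris-NaCl, pH 7.5) was pre-incubated 2 h at 4 °C with test compound (0.001–100 μM) or DMSO. CD40-IgG chimera (human CD40 residues 21–193 fused to human IgG1 fragment) was then added at an elastase:CD40 molar ratio of 1:10 and incubated 1.5 h at 37 °C. Reactions were stopped by freezing and fragments run on reducing SDS-PAGE (2% mercaptoethanol). Gels were silver-stained and bands judged qualitatively; controls were elastase only and CD40 only.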

MDA-MB-231 cells [4] = test: Transwell migration assay; format: cell-based, human; conditions: 48 h; for effect on migration of MDA-MB-231 cells: 100 nM HNE
Outline: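 Transwell inserts with 8 μm pore PET membranes. 5000 MDA-MB-231 cells in DMEM/10% FBS were seeded in the insert with test compound in DMSO or solvent, with or without 100 nM recombinant HNE; the lower chamber held complete medium with the same additions. Plates were incubated 48 h at 37 °C, 5% CO₂, and non-migrated cells were swabbed off. Migrated cells were crystal violet-stained and counted microscopically, in triplicate. Comparisons to solvent control used a two-tailed unpaired t test.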

[5] = test system: CD40 cleavage by HNE in MDA-MB-231 cells; test: Cleavage of CD40 by HNE in MDA-MB-231 cells, Western blot; format: cell-based, human; conditions: 100 nM HNE, 24 h
Outline: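 MDA-MB-231 cells seeded at 150,000/well; after 24 h, medium was replaced with medium containing 100 nM recombinant human neutrophil elastase plus test compound in DMSO or solvent. Lysates were taken after 24 h incubation and protein measured by BCA. 17 μg protein was run on SDS-PAGE, blotted to PVDF and probed with anti-CD40 antibody detecting the N-terminal fragment, with chemiluminescent detection.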

MDA-MB-231 cells [6] = test: HNE-induced morphological changes; format: cell-based, human
MDA-MB-231 cells [7] = test: Cell viability assay; format: cell-based, human; conditions: 48 h, MTT
Outline: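 MDA-MB-231 cells seeded at 12,000 cells/well and grown 24 h, then exposed to test compound, HNE or DMSO solvent control. After 48 h, viability was read by MTT per the kit instructions.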

[8] = molecular target: T3, Bovine Pancreatic Chymotrypsin (Bos taurus, UniProt P00766); test: Chymotrypsin inhibition assay; format: biochemical
Outline: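 Bovine pancreatic α-chymotrypsin in 50 mM Tris-HCl, 100 mM NaCl, 1 mM CaCl₂, pH 7.8. Test compound in DMSO (top 100 μM final, half-log dilutions) was pre-incubated with enzyme for 30 min at room temperature. Substrate was N-succinyl-Gly-Gly-Phe-p-nitroanilide (1.5 mM solution). A405 was read every 30 s for 30 min, with a PMSF positive control. Percent activity came from initial slopes relative to solvent control.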

[9] = test system: sICAM-1 (ICAM-1 shedding) in MDA-MB-231 cells; test: sICAM-1 levels by ICAM-1 AlphaLisa; format: cell-based, human; conditions: 12 h; for reduction in the levels of sICAM-1: co-treatment with 100 nM HNE
Outline: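 MDA-MB-231 cells were grown overnight, starved 24 h, then placed in serum-free DMEM containing test compound or solvent, with 100 nM HNE where applied. After 12 h, culture medium was collected and soluble ICAM-1 quantified by AlphaLisa.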

[10] = molecular target: purified 20S human proteasome (Homo sapiens, UniProt P28074); test: Proteasome activity assay; format: biochemical; conditions: 50 μM, compared to positive control epoxomicin
Outline: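 Purified human 20S proteasome (0.1 μg/well final) was pre-incubated 10 min at room temperature with test compound (50 μM final). Suc-LLVY-AMC substrate (75 μM final) was then added to measure chymotrypsin-like activity, using a commercial kit per the manufacturer's protocol.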

[11] = test system: ICAM-1 gene expression in MDA-MB-231 cells; test: ICAM-1 gene expression by RT-qPCR; format: cell-based, human; conditions: 12 h
Outline: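 MDA-MB-231 cells seeded at 500,000/well, grown 24 h, then serum-starved 24 h in DMEM. Medium was replaced with serum-free DMEM containing test compound or solvent, with 100 nM HNE where applied, for 12 h. RNA was isolated, reverse-transcribed with oligo(dT), and ICAM-1 transcripts were quantified by TaqMan qPCR.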

[12] = molecular target: T3, Bovine Pancreatic Chymotrypsin; conditions: read-out: reported IC50 against bovine chymotrypsin; cited from earlier work
[13] = read-out: IC50 Human Neutrophil Elastase, mean ± SD, n=3, 15 min pre-incubation

Porcine Pancreatic Elastase, sequence (P00772 27-266): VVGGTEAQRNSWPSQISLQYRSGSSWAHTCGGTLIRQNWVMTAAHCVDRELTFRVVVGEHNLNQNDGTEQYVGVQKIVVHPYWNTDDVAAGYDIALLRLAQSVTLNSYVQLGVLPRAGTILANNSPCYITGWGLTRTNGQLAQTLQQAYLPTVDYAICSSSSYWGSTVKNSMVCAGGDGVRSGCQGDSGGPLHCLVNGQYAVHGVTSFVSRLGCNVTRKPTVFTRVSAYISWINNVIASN

IC50 [1]: 3550 ± 140 nM
SMILES: CC(C)(C)C(=O)Oc1ccc(S(=O)(=O)Nc2ccccc2C(=O)NCC(=O)O)cc1 [Sivelestat, reference compound]

SMILES: CCCC(=O)N[C@@H](C)C(=O)N[C@@H](C(=O)N[C@@H]1C(=O)N[C@@H](CC(C)C)C(=O)N[C@H]2CC[C@@H](O)N(C2=O)[C@@H](Cc2ccccc2)C(=O)N(C)[C@@H](Cc2ccc(O)cc2)C(=O)N[C@@H](C(C)C)C(=O)O[C@H]1C)[C@@H](C)OC(=O)[C@H](C)NC(=O)CCC [Loggerpeptin B (2), loggerpeptin B]
fold less potent than 1, HNE [2]: 3 fold
IC50 [2, 13]: 890 ± 90 nM

IC50 [2, 13]: 290 ± 40 nM
SMILES: CCCC(=O)N[C@@H](C)C(=O)N[C@H](C(=O)N[C@@H]1C(=O)N[C@@H](CC(C)C)C(=O)N[C@H]2CC[C@@H](O)N(C2=O)[C@@H](Cc2ccccc2)C(=O)N(C)[C@@H](Cc2ccc(O)cc2)C(=O)N[C@@H](C(C)C)C(=O)O[C@@H]1C)[C@H](C)O [Loggerpeptin A (1), loggerpeptin A]

SMILES: C/C=C(\NC(=O)[C@H](C)NC(=O)CCC)C(=O)N[C@@H]1C(=O)N[C@@H](CC(C)C)C(=O)N[C@H]2CC[C@@H](O)N(C2=O)[C@@H](Cc2ccccc2)C(=O)N(C)[C@@H](Cc2ccc(O)cc2)C(=O)N[C@@H](C(C)C)C(=O)O[C@@H]1C [Loggerpeptin C (3), loggerpeptin C]
complete inhibition of CD40ch cleavage up to (concentration) [3]: 10 µM
fold less potent than 1 and 2, porcine pancreatic elastase ([1]; ratio of IC50 values): 2 fold
fold less potent than 1, HNE [2]: 2 fold
IC50 [2, 13]: 620 ± 380 nM
effect on migration of MDA-MB-231 cells (MDA-MB-231 cells [4]; different concentrations): no effect on migration
inhibition of HNE processing of CD40 in cells ([5]; 10 μM): lacked significant activity
inhibition of HNE processing of CD40 in cells ([5]; 50 μM): marginal activity

SMILES: C/C=C1\NC(=O)[C@@H](NC(=O)[C@@H](NC(=O)[C@H](C)NC(=O)CCC)[C@@H](C)O)[C@@H](C)OC(=O)[C@H](C(C)C)NC(=O)[C@H](Cc2ccc(O)cc2)N(C)C(=O)[C@H](Cc2ccccc2)N2C(=O)[C@H](CC[C@H]2O)NC1=O [Molassamide (4), molassamide]
HNE-induced cell rounding prevented up to (concentration) (MDA-MB-231 cells [6]; co-treatment with 100 nM HNE, 3 h): 10 µM
morphological changes upon treatment with compound only (MDA-MB-231 cells [6]; without HNE, up to 50 μM): no morphological changes
effect on viability of MDA-MB-231 cells (MDA-MB-231 cells [7]): no reduction in cell viability
IC50 [8]: 240 ± 10 nM
fold more potent than 3 in inhibiting CD40ch cleavage [3]: 10 fold
complete inhibition of CD40ch cleavage up to (concentration) [3]: 1 µM
reduction in the levels of sICAM-1 ([9]; 10 μM): 35%
reduction in the levels of sICAM-1 ([9]; 50 μM): 65%
effect on the levels of sICAM-1 in the absence of HNE ([9]; without HNE): no effects
inhibition of chymotrypsin-like activity of proteasomes [10]: did not inhibit
IC50 [1]: 50 ± 10 nM
IC50 [2]: 110 ± 10 nM
effect on migration of MDA-MB-231 cells (MDA-MB-231 cells [4]; 10 μM): inhibited the migration
effect on migration of MDA-MB-231 cells in the absence of HNE (MDA-MB-231 cells [4]; without HNE): did not exhibit any migration inhibitory activity
elastase-induced ICAM-1 expression levels ([11]; 100 nM HNE): dose-dependent decrease
ICAM-1 expression levels in the absence of HNE ([11]; without HNE): no significant change
inhibition of HNE processing of CD40 in cells ([5]; 50 μM): virtually complete inhibition

SMILES: CC(=O)N1CCC[C@H]1C(=O)N[C@H](C(=O)N[C@@H]1C(=O)N[C@@H](CC(C)C)C(=O)N[C@H]2CC[C@@H](O)N(C2=O)[C@@H](Cc2ccccc2)C(=O)N(C)[C@@H](Cc2ccc(O)cc2)C(=O)N[C@@H](C(C)C)C(=O)O[C@@H]1C)[C@@H](C)O [kempopeptin A]
IC50 [12]: 300 nM
